What all share (type): functional
One assay deals with Candida albicans. As to the kind of experiment: Minimum inhibitory concentration (MIC) against Candida albicans. The essentials:
(§1)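 Broth microdilution in Sabouraud's glucose broth. Final inocula 1×10^5 cells/mL for the yeast (C. albicans) and 1×10^5 conidia/mL for the mold (A. fumigatus) and the dermatophyte (T. asteroides). MIC read as the fungistatic end point. Lowest value of duplicated experiments.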

Another assay has as its system Aspergillus fumigatus. As to the kind of experiment: Minimum inhibitory concentration (MIC) against Aspergillus fumigatus. The essentials:
as §1

A further assay deals with Trichophyton benhamiae. As to the kind of experiment: Minimum inhibitory concentration against Trichophyton asteroides. The essentials:
as §1

In brackets after ≈: the same amount, converted by molar mass. Where only a bound is given, the exact number is not on record here.

For orientation: MIC means the smallest concentration in the dilution series that meets the test's criterion for growth inhibition. A high value points to a less susceptible organism.

`C=C(c1cc(Cl)ccc1OC(C)c1ccccc1)n1ccnc1` (configuration not stated): the figures for the MIC against Candida albicans, in the assay with Aspergillus fumigatus and with Trichophyton benhamiae were 25 µg/mL (≈ 77 µM), 6.3 µg/mL (≈ 19.4 µM) and 0.1 µg/mL (≈ 0.308 µM), respectively.

For the compound `CC(C)=C(c1cc(Cl)ccc1OCc1ccc(Cl)c(Cl)c1)n1ccnc1`, the MIC against Candida albicans was found to be 12.5 µg/mL (≈ 30.7 µM); with Aspergillus fumigatus it was 6.2 µg/mL (≈ 15.2 µM); against Trichophyton benhamiae, 3.1 µg/mL (≈ 7.6 µM).

As to `C=C(c1cc(Cl)ccc1OCCCC)n1ccnc1`, the figures for the MIC in the assay with Candida albicans, against Aspergillus fumigatus and against Trichophyton benhamiae were 25 µg/mL (≈ 90.3 µM), 0.4 µg/mL (≈ 1.45 µM) and 0.2 µg/mL (≈ 0.723 µM), respectively.

For the compound `C=C(c1cc(Cl)ccc1OCCC)n1ccnc1`, the MIC with Candida albicans is 25 µg/mL (≈ 95.2 µM); against Aspergillus fumigatus, 0.8 µg/mL (≈ 3.04 µM); with Trichophyton benhamiae it was 0.1 µg/mL (≈ 0.381 µM).

Consider `CC(C)=C(c1ccccc1OCCCOc1ccccc1)n1ccnc1`, for which the MIC with Candida albicans was 25 µg/mL (≈ 71.7 µM); in the assay on Aspergillus fumigatus it was 6.2 µg/mL (≈ 17.8 µM); in the assay on Trichophyton benhamiae, 3.1 µg/mL (≈ 8.9 µM).

As for `C=C(c1cc(Cl)ccc1OCCCc1ccccc1)n1ccnc1`, the results for the MIC in the assay on Candida albicans, in the assay with Aspergillus fumigatus and in the assay on Trichophyton benhamiae were 50 µg/mL (≈ 148 µM), 1.6 µg/mL (≈ 4.72 µM) and 0.2 µg/mL (≈ 0.59 µM), respectively.

For `C=C(c1cc(Cl)ccc1OCc1ccc(C(=O)OC)cc1)n1ccnc1`, the MIC worked out at 25 µg/mL (≈ 67.8 µM) against Candida albicans, 6.2 µg/mL (≈ 16.8 µM) with Aspergillus fumigatus and 0.1 µg/mL (≈ 0.271 µM) with Trichophyton benhamiae.

Consider `CC(C)=C(c1ccccc1OCc1ccccc1)n1ccnc1`, for which the minimal inhibitory concentration (MIC) turned out to be 25 µg/mL (≈ 82.1 µM) against Candida albicans, 12.5 µg/mL (≈ 41.1 µM) in the assay on Aspergillus fumigatus and 1.6 µg/mL (≈ 5.26 µM) against Trichophyton benhamiae.

For the compound `C=C(c1ccccc1OC(C)c1ccc(OC)cc1)n1ccnc1` (configuration not stated), the values for the MIC against Candida albicans, in the assay with Aspergillus fumigatus and in the assay on Trichophyton benhamiae were 12.5 µg/mL (≈ 39 µM), 12.5 µg/mL (≈ 39 µM) and 0.4 µg/mL (≈ 1.25 µM), respectively.

In the case of `C=C(c1cc(Cl)ccc1OCc1ccsc1Cl)n1ccnc1`, the minimum inhibitory concentration (MIC) in the assay on Candida albicans was determined as 25 µg/mL (≈ 71.2 µM); against Aspergillus fumigatus, 6.2 µg/mL (≈ 17.7 µM); with Trichophyton benhamiae, 0.1 µg/mL (≈ 0.285 µM).

Consider `C=C(c1ccccc1OCCCSc1ccc(Cl)cc1)n1ccnc1`, for which the MIC was found to be 25 µg/mL (≈ 67.4 µM) against Candida albicans, 3.1 µg/mL (≈ 8.36 µM) in the assay on Aspergillus fumigatus and 0.1 µg/mL (≈ 0.27 µM) in the assay on Trichophyton benhamiae.

For the compound `C=C(c1ccccc1OC)n1ccnc1`, the minimal inhibitory concentration (MIC) in the assay on Candida albicans was greater than 100 µg/mL; in the assay on Aspergillus fumigatus, 12.5 µg/mL (≈ 62.4 µM); in the assay with Trichophyton benhamiae it was 1.6 µg/mL (≈ 7.99 µM).

Turning to `C=C(c1cc(Cl)ccc1OC(C)c1ccc(Cl)cc1)n1ccnc1` (configuration not stated), the MIC with Candida albicans was found to be 12.5 µg/mL (≈ 34.8 µM); against Aspergillus fumigatus, 12.5 µg/mL (≈ 34.8 µM); against Trichophyton benhamiae, 0.1 µg/mL (≈ 0.278 µM).

In the case of `CC=C(c1cc(Cl)ccc1OCc1ccc(Cl)cc1Cl)n1ccnc1`, the figures for the minimum inhibitory concentration (MIC) with Candida albicans, against Aspergillus fumigatus and against Trichophyton benhamiae were 12.5 µg/mL (≈ 31.7 µM), 0.4 µg/mL (≈ 1.02 µM) and 1.6 µg/mL (≈ 4.06 µM), respectively.

On to `C=C(c1ccccc1OC(C)c1cccc(Cl)c1)n1ccnc1` (configuration not stated), for which the MIC was determined as 6.2 µg/mL (≈ 19.1 µM) against Candida albicans, 12.5 µg/mL (≈ 38.5 µM) with Aspergillus fumigatus and 0.4 µg/mL (≈ 1.23 µM) in the assay with Trichophyton benhamiae.

Turning to `C=C(c1ccccc1OCC)n1ccnc1`, the results for the MIC in the assay on Candida albicans, with Aspergillus fumigatus and with Trichophyton benhamiae were greater than 100 µg/mL, 3.1 µg/mL (≈ 14.5 µM) and 0.4 µg/mL (≈ 1.87 µM), respectively.

Consider `C=C(c1cc(Cl)ccc1OC(C)c1ccsc1)n1ccnc1` (configuration not stated), for which the MIC against Candida albicans is 12.5 µg/mL (≈ 37.8 µM); against Aspergillus fumigatus, 3.1 µg/mL (≈ 9.37 µM); in the assay with Trichophyton benhamiae, 0.1 µg/mL (≈ 0.302 µM).

`C=C(c1cc(Cl)cc(Cl)c1OCc1ccsc1Cl)n1ccnc1`: the minimum inhibitory concentration (MIC) is greater than 100 µg/mL in the assay on Candida albicans, 50 µg/mL (≈ 130 µM) in the assay with Aspergillus fumigatus and 3.1 µg/mL (≈ 8.04 µM) in the assay on Trichophyton benhamiae.

Consider `CC(C)=C(c1cc(Cl)ccc1OCc1ccc(Cl)cc1)n1ccnc1`, for which the MIC in the assay with Candida albicans came out at 6.2 µg/mL (≈ 16.6 µM); with Aspergillus fumigatus, 6.2 µg/mL (≈ 16.6 µM); against Trichophyton benhamiae, 0.2 µg/mL (≈ 0.536 µM).

As to `C=C(c1cc(Cl)cc(Cl)c1OCc1ccsc1)n1ccnc1`, the MIC is greater than 100 µg/mL in the assay on Candida albicans, 100 µg/mL (≈ 285 µM) against Aspergillus fumigatus and 6.2 µg/mL (≈ 17.7 µM) against Trichophyton benhamiae.

For the compound `CC(C)=C(c1ccccc1OCc1cccc(Cl)c1)n1ccnc1`, the MIC came out at 12.5 µg/mL (≈ 36.9 µM) against Candida albicans, 3.1 µg/mL (≈ 9.15 µM) in the assay with Aspergillus fumigatus and 3.1 µg/mL (≈ 9.15 µM) against Trichophyton benhamiae.

Consider `C=C(c1ccccc1OCCCc1ccc(Cl)cc1)n1ccnc1`, for which the MIC worked out at 12.5 µg/mL (≈ 36.9 µM) against Candida albicans, 0.8 µg/mL (≈ 2.36 µM) in the assay with Aspergillus fumigatus and 0.2 µg/mL (≈ 0.59 µM) against Trichophyton benhamiae.

On to `CC(C)=C(c1ccccc1OCc1ccc(C)cc1)n1ccnc1`, for which the values for the MIC with Candida albicans, against Aspergillus fumigatus and against Trichophyton benhamiae were 25 µg/mL (≈ 78.5 µM), 6.2 µg/mL (≈ 19.5 µM) and 3.1 µg/mL (≈ 9.74 µM), respectively.

For the compound `C=C(c1ccccc1OCc1ccccc1Cl)n1ccnc1`, the minimal inhibitory concentration (MIC) with Candida albicans is 6.2 µg/mL (≈ 19.9 µM); against Aspergillus fumigatus, 0.8 µg/mL (≈ 2.57 µM); in the assay on Trichophyton benhamiae, 0.1 µg/mL (≈ 0.322 µM).

In the case of `C=C(c1ccccc1OCc1ccc(OC)cc1)n1ccnc1`, the MIC turned out to be 25 µg/mL (≈ 81.6 µM) in the assay on Candida albicans, 6.2 µg/mL (≈ 20.2 µM) in the assay on Aspergillus fumigatus and 0.1 µg/mL (≈ 0.326 µM) against Trichophyton benhamiae.

Turning to `CC(C)=C(c1ccccc1OCCCOc1ccc(Cl)cc1)n1ccnc1`, the results for the MIC with Candida albicans, in the assay with Aspergillus fumigatus and in the assay on Trichophyton benhamiae were 12.5 µg/mL (≈ 32.6 µM), 6.2 µg/mL (≈ 16.2 µM) and 1.6 µg/mL (≈ 4.18 µM), respectively.

Consider `C=C(c1ccccc1OCc1ccc(C)cc1)n1ccnc1`, for which the MIC in the assay on Candida albicans was 3.1 µg/mL (≈ 10.7 µM); with Aspergillus fumigatus it was 3.1 µg/mL (≈ 10.7 µM); in the assay on Trichophyton benhamiae, 0.1 µg/mL (≈ 0.344 µM).

Regarding `C=C(c1ccccc1OCCCOc1ccc(Cl)cc1)n1ccnc1`, the MIC against Candida albicans turned out to be 12.5 µg/mL (≈ 35.2 µM); with Aspergillus fumigatus it was 12.5 µg/mL (≈ 35.2 µM); against Trichophyton benhamiae, 0.1 µg/mL (≈ 0.282 µM).

Consider `C/C=C(\c1ccccc1OC(C)c1cccc(Cl)c1)n1ccnc1` (configuration not stated), for which the values for the MIC in the assay with Candida albicans, with Aspergillus fumigatus and in the assay on Trichophyton benhamiae were 3.1 µg/mL (≈ 9.15 µM), 1.6 µg/mL (≈ 4.72 µM) and 0.1 µg/mL (≈ 0.295 µM), respectively.

`C=C(c1cc(Cl)ccc1OC)n1ccnc1`: the MIC in the assay on Candida albicans was greater than 100 µg/mL; with Aspergillus fumigatus, 3.1 µg/mL (≈ 13.2 µM); in the assay with Trichophyton benhamiae, 0.4 µg/mL (≈ 1.7 µM).

On to `C=C(c1ccccc1OCc1ccc(Cl)cc1Cl)n1ccnc1`, for which the MIC with Candida albicans is 50 µg/mL (≈ 145 µM); against Aspergillus fumigatus, 1.6 µg/mL (≈ 4.63 µM); against Trichophyton benhamiae, 0.1 µg/mL (≈ 0.29 µM).

As to `CC(C)=C(c1ccccc1OCc1ccc(Cl)cc1Cl)n1ccnc1`, the MIC is 12.5 µg/mL (≈ 33.5 µM) against Candida albicans, 1.6 µg/mL (≈ 4.29 µM) with Aspergillus fumigatus and 3.1 µg/mL (≈ 8.3 µM) against Trichophyton benhamiae.

For `C=C(c1ccccc1OCc1ccc(C(C)C)cc1)n1ccnc1`, the MIC was 25 µg/mL (≈ 78.5 µM) against Candida albicans, 3.1 µg/mL (≈ 9.74 µM) with Aspergillus fumigatus and 3.1 µg/mL (≈ 9.74 µM) against Trichophyton benhamiae.

Take `C=C(c1cc(Cl)ccc1OC(C)c1cccc(Cl)c1)n1ccnc1` (configuration not stated): the minimum inhibitory concentration (MIC) was 6.2 µg/mL (≈ 17.3 µM) against Candida albicans, 12.5 µg/mL (≈ 34.8 µM) against Aspergillus fumigatus and 0.1 µg/mL (≈ 0.278 µM) against Trichophyton benhamiae.

Regarding `C=C(c1ccccc1OCc1ccsc1)n1ccnc1`, the MIC in the assay on Candida albicans amounted to 50 µg/mL (≈ 177 µM); with Aspergillus fumigatus it was 3.1 µg/mL (≈ 11 µM); in the assay with Trichophyton benhamiae, 0.1 µg/mL (≈ 0.354 µM).

As to `CC=C(c1ccccc1OCc1ccc(Cl)cc1Cl)n1ccnc1`, the MIC in the assay on Candida albicans came to 12.5 µg/mL (≈ 34.8 µM); with Aspergillus fumigatus it was 0.1 µg/mL (≈ 0.278 µM); against Trichophyton benhamiae, 6.2 µg/mL (≈ 17.3 µM).

Take `C=C(c1ccccc1OCc1ccc([N+](=O)[O-])cc1)n1ccnc1`: the MIC against Candida albicans was 12.5 µg/mL (≈ 38.9 µM); against Aspergillus fumigatus, 6.2 µg/mL (≈ 19.3 µM); in the assay with Trichophyton benhamiae, 0.1 µg/mL (≈ 0.311 µM).

In the case of `C=C(c1ccccc1OCc1ccccc1)n1ccnc1`, the MIC in the assay with Candida albicans was found to be 12.5 µg/mL (≈ 45.2 µM); in the assay on Aspergillus fumigatus, 3.1 µg/mL (≈ 11.2 µM); with Trichophyton benhamiae, 0.2 µg/mL (≈ 0.724 µM).

For the compound `C=C(c1cc(Cl)cc(Cl)c1OCc1ccccc1)n1ccnc1`, the MIC with Candida albicans was greater than 100 µg/mL; in the assay with Aspergillus fumigatus, greater than 100 µg/mL; in the assay with Trichophyton benhamiae, 3.1 µg/mL (≈ 8.98 µM).

On to `C=C(c1ccccc1OC(C)c1ccccc1)n1ccnc1` (configuration not stated), for which the minimum inhibitory concentration (MIC) with Candida albicans was determined as 25 µg/mL (≈ 86.1 µM); against Aspergillus fumigatus, 6.2 µg/mL (≈ 21.4 µM); in the assay with Trichophyton benhamiae, 0.1 µg/mL (≈ 0.344 µM).

For `C=C(c1c(Cl)ccc(Cl)c1OCc1ccc(Cl)cc1)n1ccnc1`, the results for the MIC against Candida albicans, against Aspergillus fumigatus and in the assay on Trichophyton benhamiae were greater than 100 µg/mL, greater than 100 µg/mL and 12.5 µg/mL (≈ 32.9 µM), respectively.

In the case of `C=C(c1ccccc1OCCOc1ccc(Cl)cc1)n1ccnc1`, the figures for the MIC in the assay with Candida albicans, against Aspergillus fumigatus and with Trichophyton benhamiae were 50 µg/mL (≈ 147 µM), 1.6 µg/mL (≈ 4.69 µM) and 0.1 µg/mL (≈ 0.293 µM), respectively.

For `C=C(c1cc(Cl)ccc1OC(CCC)c1ccccc1)n1ccnc1` (configuration not stated), the minimal inhibitory concentration (MIC) was greater than 100 µg/mL against Candida albicans, greater than 100 µg/mL in the assay with Aspergillus fumigatus and 0.8 µg/mL (≈ 2.27 µM) in the assay with Trichophyton benhamiae.

Consider `CCC=C(c1cc(Cl)ccc1OCc1ccc(Cl)cc1)n1ccnc1`, for which the minimum inhibitory concentration (MIC) against Candida albicans turned out to be 6.2 µg/mL (≈ 16.6 µM); against Aspergillus fumigatus, 0.8 µg/mL (≈ 2.14 µM); against Trichophyton benhamiae it was 0.4 µg/mL (≈ 1.07 µM).

The record behind these values is ChEMBL document CHEMBL1123801, “Synthesis and antifungal activity of new 1-vinylimidazoles” (1987).
